Source: PubChem (SRMLSC)
This is one part of a sample in which hits are shown more often than they occur.
H69AR inhibit = growth inhibitors of human H69AR lung tumor cells; H69AR lung tumor viability, ATP luminescence, 72 h; stronger effect = lower value; viability, % at 10 µM; hit rate 6% among 85,000; AID 598;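 active means viability at or below 40%; inactive means viability above 40%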;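 further: multidrug resistant small cell line overexpressing MRP-1 efflux transporter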
PTEN del growth = suppresses growth of cells with PTEN deletion; HCT116 PTEN-null viability, CellTiter-Glo, 60 h; stronger effect = lower value; viability, % at 10 µM; hit rate 1.2% among 140,000; AID 827;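 active means viability at or below a set limit, 4 SD under the median of all tested compounds, cut at about 3.7% in these data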;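 further: PTEN knockout HCT116 line with beta catenin targeted HCT116 as companion control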
bCat KO growth = beta-catenin-lacking colon tumor cell growth suppression; viability, % at 10 µM; HCT116 beta-catenin knockout viability, CellTiter-Glo, 60 h; stronger effect = lower value; hit rate 1.5% among 140,000;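 active means viability at or under a set limit, the compound median less 4 SD, cut at about 6% in these data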
HUVEC inhibit = inhibitors of human endothelial cell proliferation | HUVEC proliferation, CellTiter-Glo luminescence, 72 h; stronger effect = lower value | viability, % at 10 µM (by protocol) | hit rate 1.1% among 86,000 | AID 648;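 active means viability at or below 30%; inactive means viability above 30%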
Fibroblast inh = blocks proliferation of human lung fibroblasts. LL 47 human lung fibroblast viability, ATP luminescence; stronger effect = lower value. viability, % at 10 µM. hit rate 1.1% among 85,000. AID 719;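 active means viability at or below 50% in the single dose screen; inactive means viability above 50%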;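 further: compound exposure lasted 72 h before the ATP readout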
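material = human LL 47 lung fibroblast cells | dosing = compounds added from tenfold dosing solution, 0.1% DMSO final | timing = overnight cell rest, 72 h compound treatment at 37 °C | measured by = CellTiter-Glo luminescence measuring cellular ATP | evaluation = % viability versus median cells-only luminescence | control set = cell-only wells, no compound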
Hits are given with their value; - = inactive; . = not tested or not shown.

SMILES | H69AR inhibit | PTEN del growth | bCat KO growth | HUVEC inhibit | Fibroblast inh
CCCC(=O)n1nc(-c2cccnc2)nc1N | - | - | - | - | -
COc1ccc(-c2nc(C(N)=O)c3[nH]c(=O)n(-c4cccc(Cl)c4)c3n2)cc1OC | 2.1 | 2.3 | - | - | 7.5
CC(=O)/C=C/c1ccc2ccccc2n1 | 0.8 | 1.2 | 1.5 | 30 | 7.4
COCc1nnc(NC(=O)CC(C)c2ccccc2)s1 (stereo not drawn) | - | - | - | - | -
Nc1nc(Cl)nc2c1ncn2[C@@H]1O[C@H](CO)[C@@H](O)[C@H]1O | 18 | - | - | - | -
Cc1cc(Nc2cccc([N+](=O)[O-])c2)n2c(nc3ccccc32)c1C#N | . | - | 3.4 | . | .
C/C(Cl)=C/Cn1c(SCC(C)C)nc2c1c(=O)[nH]c(=O)n2C | 35 | . | . | - | -
CN1CCN(CCC(=O)N2c3ccccc3Sc3ccc(Cl)cc32)CC1 | - | - | - | - | -
O=C(Nc1ccc(Cl)c([N+](=O)[O-])c1)C(Sc1ccccc1)c1ccccc1 (stereo not drawn) | . | 3.2 | 3.6 | . | .
O=C(COc1ccc(Cl)cc1Cl)Nc1ccccn1 | - | - | - | - | 48.4
CCCCn1c(=N)n(CCOc2ccc(C)cc2)c2ccccc21 | . | 1.9 | 1.9 | . | .
CCOC(=O)C1=C(Cc2ccc(Cl)cc2)C(=O)c2ccccc2C1=O | 1.9 | - | - | 21 | -
CC/C(O)=C1\C(=O)CC(C)(C)CC1=Nc1ccccc1C | . | - | - | . | .
Cc1cc(Oc2nc3c(C)cccn3c(=O)c2/C=C(\C#N)S(=O)(=O)c2ccc(Cl)cc2)ccc1Cl | . | 1.4 | 3.9 | . | .
C/C(=N/O)c1ccc2c(c1)OCCOCCOc1cc(/C(C)=N/O)ccc1OCCOCCO2 | . | - | - | . | .
Cc1ccc(Cn2c(=N)n(CC(O)COc3ccccc3)c3ccccc32)cc1 (stereo not drawn) | -0.1 | 0.5 | 0.5 | 2.7 | 22
CCOc1ccc(C2=NNC(c3cccs3)=Nc3ccc(OC)cc32)cc1OCC | 38 | - | - | - | -
Brc1ccc(C2=Nn3c(nnc3-c3n[nH]c4c3CCC4)SC2)cc1 | 19.6 | - | - | - | 40.8
COc1ccc(NC(=O)CSc2nc3ccccc3c(=O)n2CCCN2CCCCC2)c(OC)c1 | - | 3.1 | 2.6 | - | -
COc1cc2[nH]c(=O)n(CCC(=O)N3CCN(c4cc(Cl)ccc4C)CC3)c(=O)c2cc1OC | 0.5 | 1.9 | 2.1 | 2.0 | 3.0
Cn1c(-c2cc(Br)ccc2O)n[nH]c1=S | - | - | - | - | -
CCOC(=O)c1nn(-c2ccccc2)c(=O)cc1SC(C)CC (stereo not drawn) | . | - | - | . | .
CC(=O)NCCC(=O)Nc1sc2c(c1-c1nc3ccccc3[nH]1)CCCC2 | 36.1 | - | - | - | -
Nc1ccc(C(=O)n2c3ccccc3c3ccccc32)cc1 | 19 | - | - | - | 50
O=S1(=O)CC2N=C(N(Cc3c(F)cccc3Cl)c3ccccc3F)SC2C1 (stereo not drawn) | . | - | - | . | .
SMILES | H69AR inhibit | PTEN del growth | bCat KO growth | HUVEC inhibit | Fibroblast inh
Fc1ccc(-c2nc3n(n2)Cc2ccccc2-3)cc1 | 37 | - | - | - | -
CCN(CC)S(=O)(=O)c1ccc2c(c1)nc(SCC(=O)N1CCOCC1)n2-c1ccccc1OC | . | - | - | . | .
COc1ccc(-c2c(-c3ccc(O)cc3O)n[nH]c2C)cc1OC | 21 | - | - | - | -
CCc1cc2c(NCCN3CCCCC3)ncnc2s1 | - | - | - | - | -
COc1ccc(C(=O)C(OC(=O)c2ccccc2)c2ccccc2)cc1 (stereo not drawn) | . | - | - | . | .
CCOc1ccc(Nc2oc(-c3ccc(Cl)cc3)nc2C#N)cc1 | 32 | - | - | - | 42
COc1ccc(C(C[N+](=O)[O-])c2c(C)[nH]c3ccccc23)cc1OC (stereo not drawn) | . | - | - | . | .
CCn1c(COc2ccccc2)nnc1SCC(=O)Nc1cc(C)ccc1OC | - | - | - | - | -
Cn1c(=O)c(NCCO)c2c3c(cccc31)C(=O)c1ccccc1-2 | - | - | - | - | -
Cc1cc(C)n(-c2nnc(C)n2/N=C/c2cc(Br)ccc2OCc2ccccc2)n1 | 25.6 | - | - | - | -
CC(C)n1cc(/C=C2/NC(=O)N(c3cccc(Cl)c3)C2=O)c2ccccc21 | 18 | - | - | - | -
Cc1ccc(C(C)NC(=O)/C(C#N)=C\c2c(C)[nH]c3ccccc23)cc1 (stereo not drawn) | . | - | - | . | .
O=C(Nc1nc(-c2ccccc2)cs1)c1ccc(S(=O)(=O)N2CCc3ccccc32)cc1 | . | - | - | . | .
CCN(CC)S(=O)(=O)c1ccc(-c2nnc(SCC(=O)N3CCOCC3)o2)cc1 | - | - | - | - | -
O=C(CCNc1cccc(Cl)c1)c1ccco1 | 2.2 | - | - | - | -
